Compound activity from PubChem.
Runt-CBFb FRET = Runt domain-CBFb interaction inhibition; Cerulean-Runt/Venus-CBFb FRET ratio 530/480, 1 h; AID 1496; Q01196+Q13951; 220,000 compounds, 0.46% hits; inhibition, % at 20 µM;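 active = inhibition over about 50% at 20 µM in the single-dose screen, limit read from the data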;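 also: 0% = DMSO wells and 100% = excess unlabeled CBFb competitor control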
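Reagent – Venus-CBFb binding partner, 100 nM · Assay system – Cerulean-tagged RUNX1 Runt domain (FRET donor) fusion protein · Input – 100 nM per protein · Incubation – two 1 h room-temperature incubations shielded from light · Measured by – FRET fluorescence · Medium – Tris buffer pH 7.5 with salts and BSA · Benchmarks – unlabeled CBFb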
RanGTP-Imp inh = disruptors of Ran-importin-beta complex formation – biochemical, FRET, CFP-Ran, YFP-importin-beta, homogeneous, primary screen. cell-free CFP-Ran/YFP-importin-beta FRET ratio. inhibition, % (test concentration not listed). 300,000 compounds, 1.1% hits;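 active = more than half of the replicate wells show a fall in the fluorescence ratio signal beyond about 16%, limit read from the data, passing the limit was not always enough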;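 also: 0% = DMSO wells and 100% = Ran loaded with GDP instead of GTP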
zVAD death inh = blocks zVAD induced death of L929 cells | L929 zVAD necroptosis rescue, ATP luminescence, 24 h; with zVAD 60 µM | viability rescue, % at 10 µM | 220,000 compounds, 0.38% hits | AID 1377;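 active = activation, scaled between plate controls, above about 75%, limit read from the data; inactive = activation under that limit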;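 also: 0% = zVAD with DMSO and 100% = DMSO alone without zVAD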
Runt-SMMHC FRET = inhibitors of human RUNX1 Runt domain binding to CBFb-SMMHC; Q01196+Q13951; Cerulean-Runt/Venus-CBFb-SMMHC FRET ratio 530/480, 1 h; inhibition, % at 20 µM; 220,000 compounds, 0.74% hits; AID 1434;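 active = mean inhibition across duplicate retests at 20 µM reaching about 50%, limit read from the data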;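 also: 0% = DMSO wells and 100% = wells with excess untagged CBFb-SMMHC; inhibitors lower the FRET ratio by blocking Runt binding to CBFb-SMMHC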
TNF death inh = inhibitors of TNF-alpha induced necroptosis in Jurkat FADD-/- cells | Jurkat FADD-/- TNF necroptosis rescue, ATP luminescence, 24 h; 0 = TNF only, 100 = no-TNF cells | AID 463075 | activation (protection from cell death), % at 10 µM | 220,000 compounds, 0.068% hits;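 active = activation, meaning protection from cell death, of at least 50% relative to plate controls; inactive = activation below 50%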;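 also: necroptosis triggered by 40 ng/mL TNF-alpha added together with compound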
Hck-Nef inh = blocks Nef-activated human Hck kinase; P08631; Recombinant Hck-YEEI plus Nef, Z-Lyte FRET kinase assay; inhibition, % at 20 µM; 220,000 compounds, 0.68% hits; AID 463187;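 active = Hck-Nef kinase inhibition above about 50%, limit read from the data; inactive = inhibition below that limit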;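 also: 0% = DMSO with Hck plus Nef and 100% = Hck alone without Nef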
Target sequence (P08631 whole entry, looked up): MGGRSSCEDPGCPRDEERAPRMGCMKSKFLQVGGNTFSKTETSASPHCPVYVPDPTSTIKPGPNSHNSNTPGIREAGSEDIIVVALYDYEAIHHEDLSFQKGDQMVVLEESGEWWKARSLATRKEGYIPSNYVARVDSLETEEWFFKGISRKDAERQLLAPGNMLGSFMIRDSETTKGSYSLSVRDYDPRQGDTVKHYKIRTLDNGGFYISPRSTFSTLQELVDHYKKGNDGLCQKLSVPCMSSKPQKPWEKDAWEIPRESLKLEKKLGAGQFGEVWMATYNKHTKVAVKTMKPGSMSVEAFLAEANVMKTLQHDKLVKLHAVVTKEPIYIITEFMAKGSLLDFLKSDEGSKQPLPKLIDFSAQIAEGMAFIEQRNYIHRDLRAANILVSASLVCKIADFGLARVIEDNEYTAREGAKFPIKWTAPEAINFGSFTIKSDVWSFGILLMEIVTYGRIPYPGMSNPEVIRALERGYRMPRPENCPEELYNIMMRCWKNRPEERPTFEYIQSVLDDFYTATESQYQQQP
The depositor's hits bear a star. Most compounds without a hit are left out; they make up all but 2.1% or so of the library.

For CN1CCc2c(sc(NC(=O)C3CCN(S(=O)(=O)c4cccs4)CC3)c2C(N)=O)C1 the results were RanGTP-Imp inh 132*.
For Cc1cccn2c(=O)c3cc(C(=O)NCc4ccco4)c(=N)n(CCc4ccccc4)c3nc12 the results were Runt-CBFb FRET 12, zVAD death inh -1, Runt-SMMHC FRET 79*, TNF death inh -8 and Hck-Nef inh 42.
For COc1ccc2c(C#N)c3ccccn3c2c1 the results were Runt-CBFb FRET 20, RanGTP-Imp inh 0, zVAD death inh 26, Runt-SMMHC FRET 92*, TNF death inh -1 and Hck-Nef inh -41.
For c1cc(Nc2ncnc3sc4c(c23)CCC4)ccn1 the results were Runt-CBFb FRET 1, RanGTP-Imp inh -1, zVAD death inh 0, Runt-SMMHC FRET 0, TNF death inh -1 and Hck-Nef inh -2.
`O=C(Nc1ccc(N2CCN(C(=O)c3ccco3)CC2)cc1)c1ccco1` gave Runt-CBFb FRET 0, RanGTP-Imp inh -4, zVAD death inh 2, Runt-SMMHC FRET 0, TNF death inh 3 and Hck-Nef inh 10.
`Cc1ccc2nc3nc(NCC4CCCO4)c(C(=O)NC4CCCC4)cc3c(=O)n2c1` (stereo unspecified) gave Runt-CBFb FRET 19, RanGTP-Imp inh 181*, zVAD death inh -1, Runt-SMMHC FRET 63*, TNF death inh 2 and Hck-Nef inh 164*.
`COc1ccc(N/N=C(\C#N)C(N)=O)cc1` gave Runt-CBFb FRET 1, RanGTP-Imp inh -2, zVAD death inh 1, Runt-SMMHC FRET 3, TNF death inh 2 and Hck-Nef inh 3.
Screening CCCCSCCCNC(=O)c1ccc(CS(=O)(=O)c2ccc(OC)cc2)o1 returned RanGTP-Imp inh 2.
`COc1cc(O)c2c(=O)c(-c3ccc(O[C@@H]4O[C@H](CO)[C@@H](O)[C@H](O)[C@H]4O)cc3)coc2c1` gave RanGTP-Imp inh -2.
For O=Cc1c(-c2ccccc2)cc2oc3ccccc3cc1-2 the results were RanGTP-Imp inh 3.
`C(=C\c1nccc2c1[nH]c1ccccc12)/c1ccccc1` gave Runt-CBFb FRET 22, RanGTP-Imp inh 8, zVAD death inh 5, Runt-SMMHC FRET 80*, TNF death inh -7 and Hck-Nef inh 164*.
Screening CCOC(=O)/C(C#N)=C1/C=C(C)NC(c2ccccc2O)=N1 returned Runt-CBFb FRET 25, RanGTP-Imp inh 3, zVAD death inh 3, Runt-SMMHC FRET 61*, TNF death inh -2 and Hck-Nef inh 1.
O=C(O)CS(=O)(=O)CC(=O)NCc1cccc(C(F)(F)F)c1 was read as Runt-CBFb FRET 0, RanGTP-Imp inh -5, zVAD death inh -1, Runt-SMMHC FRET -1, TNF death inh 0 and Hck-Nef inh -21.
For [N-]=[N+]=CC(=O)C(c1ccccc1)(c1ccccc1)c1ccccc1 the results were Runt-CBFb FRET -2, RanGTP-Imp inh -4, zVAD death inh 0, Runt-SMMHC FRET 0, TNF death inh 0 and Hck-Nef inh 15.
`COc1ccccc1-n1c(C)nc2cc(C(=O)NCC3CCCO3)ccc21` (stereo unspecified) gave RanGTP-Imp inh 1.
`Cc1c(O)c(CN(C)C)cc2c1oc(=O)c1ccccc12` gave Runt-CBFb FRET -11, RanGTP-Imp inh -4, zVAD death inh 15, Runt-SMMHC FRET -19, TNF death inh 8 and Hck-Nef inh 5.
`COC(CNC(=O)c1ccc2nc(-c3cccs3)c(-c3cccs3)nc2c1)OC` gave Runt-CBFb FRET 21, RanGTP-Imp inh 43*, zVAD death inh 3, Runt-SMMHC FRET 16, TNF death inh 2 and Hck-Nef inh 5.
Cc1cccc(C(=O)NC(=S)NC(C)c2ccccc2)c1 (stereo unspecified) was read as RanGTP-Imp inh -1.
CN1CCc2c(sc(/N=C/c3ccco3)c2C(N)=O)C1 was read as Runt-CBFb FRET 106*, RanGTP-Imp inh -3, zVAD death inh 0, Runt-SMMHC FRET 62*, TNF death inh -11 and Hck-Nef inh 4.
Screening COc1ccc(C2OC34CCCCC3C(C#N)(C#N)C2(C#N)C(=N)O4)cc1 (stereo unspecified) returned Runt-CBFb FRET 32, RanGTP-Imp inh 43*, zVAD death inh 1, Runt-SMMHC FRET 77*, TNF death inh 0 and Hck-Nef inh 1.
`O=C(Nc1cc2c(=O)n(-c3ccc(Oc4ccccc4)cc3)ccc2oc1=O)c1ccccc1` gave Runt-CBFb FRET 21, RanGTP-Imp inh inconclusive, zVAD death inh 0, Runt-SMMHC FRET 62*, TNF death inh 0 and Hck-Nef inh 21.
CCN1CCc2c(sc(NC(=O)c3ccc(C(=O)c4ccccc4)cc3)c2C(N)=O)C1 was read as RanGTP-Imp inh 9.
Screening CCOCCCn1c(=N)c(S(=O)(=O)c2ccccc2)cc2c(=O)n3cc(C)ccc3nc21 returned RanGTP-Imp inh 160*.
`Cc1cc(=O)oc2cc(OC(=O)c3cncc(Br)c3)ccc12` gave Runt-CBFb FRET 33, RanGTP-Imp inh 1, zVAD death inh 0, Runt-SMMHC FRET 59*, TNF death inh 0 and Hck-Nef inh 69*.
CC(=O)Nc1ccc(N2CCc3c(C)c(C#N)c4nc5ccccc5n4c32)cc1 was read as Runt-CBFb FRET 4, RanGTP-Imp inh 110*, zVAD death inh 1, Runt-SMMHC FRET 81*, TNF death inh 0 and Hck-Nef inh 4.
`N=c1c(C(=O)NCc2ccco2)cc2c(=O)n3ccccc3nc2n1C1CCCC1` gave RanGTP-Imp inh 135*.
O=C(OCc1cccc([N+](=O)[O-])c1)c1cc(=O)[nH]c2ccccc12 was read as Runt-CBFb FRET 0, RanGTP-Imp inh 0, zVAD death inh 12, Runt-SMMHC FRET -2, TNF death inh 1 and Hck-Nef inh 18.
Cc1ccc(S(=O)(=O)c2cc3ccc(O)cc3oc2=O)cc1C was read as RanGTP-Imp inh 132*.
For Cc1cccn2c(=O)c3cc(C(=O)NCc4cccnc4)c(=N)n(C(C)C)c3nc12 the results were Runt-CBFb FRET 19, RanGTP-Imp inh 183*, zVAD death inh -1, Runt-SMMHC FRET 79*, TNF death inh 0 and Hck-Nef inh 161*.
Screening S=C(NCCCN1CCOCC1)Nc1ccc(Cl)c(Cl)c1 returned Runt-CBFb FRET -1, RanGTP-Imp inh -1, zVAD death inh 1, Runt-SMMHC FRET 0, TNF death inh 4 and Hck-Nef inh 4.
For CCn1cc(S(=O)(=O)Nc2cc(C(=O)OC)ccc2C)cn1 the results were RanGTP-Imp inh 32*.
`CCOC(=O)N1CC=C2C(C#N)=C(N)C(C#N)(C#N)[C@H](c3ccc(OCC)c(OCC)c3)[C@H]2C1` gave Runt-CBFb FRET 1, RanGTP-Imp inh 1, zVAD death inh 0, Runt-SMMHC FRET 6, TNF death inh -9 and Hck-Nef inh 1.
Screening COc1ccccc1C1CC(c2ccccc2)=NN1C(=S)Nc1ccccc1 (stereo unspecified) returned Runt-CBFb FRET 1, RanGTP-Imp inh 2, zVAD death inh 0, Runt-SMMHC FRET -4, TNF death inh 0 and Hck-Nef inh -19.
